Only some compounds are listed: those with a hit (about 2.2% of all), similar ones and a draw of the others.
NRP1-CendR mod – modulators of CendR peptide binding to human neuropilin-1. 360,000 compounds, 0.85% hits. AID 602438. O14786. FAM-RPARPAR peptide binding to NRP-1, fluorescence polarization. inhibition, % at 25 µM;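 active means inhibition or corrected inhibition above about 18%, plus a signal ratio from 0.5 to 1.5, limit read from the data, passing the limit was not always enough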
Granule exo inh – blocks lytic granule exocytosis; 360,000 compounds, 0.66% hits; TALL-104 LAMP-1 surface exposure, flow cytometry; cells stimulated with thapsigargin and PMA; inhibition, % at 10 µM;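 active means inhibition above about 55%, limit read from the data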
ASAP1 inh – ASAP1 ArfGAP inhibition; Q9ULH1; ASAP1-stimulated ARF1 GTP hydrolysis, GDP FP detection; inhibition, % at 16.5 µM; 360,000 compounds, 0.19% hits; AID 624377; in the data active means inhibition above about 25%;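 further: 0% = vehicle with enzyme and substrate and 100% = no enzyme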
Target sequence (Q9ULH1 325-724 limits assumed): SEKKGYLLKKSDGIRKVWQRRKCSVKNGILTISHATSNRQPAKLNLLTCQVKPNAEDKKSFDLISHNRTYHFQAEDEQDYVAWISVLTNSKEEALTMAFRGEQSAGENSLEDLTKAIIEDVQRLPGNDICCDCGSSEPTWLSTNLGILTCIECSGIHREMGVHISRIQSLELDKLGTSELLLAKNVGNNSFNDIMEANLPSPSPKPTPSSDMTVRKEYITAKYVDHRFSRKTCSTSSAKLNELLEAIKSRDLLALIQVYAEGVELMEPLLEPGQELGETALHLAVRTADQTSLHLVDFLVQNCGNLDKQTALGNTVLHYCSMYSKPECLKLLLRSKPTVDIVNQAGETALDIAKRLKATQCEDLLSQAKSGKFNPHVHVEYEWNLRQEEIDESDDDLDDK
ARFGAP1 inh – inhibitors of rat ARFGAP1; 360,000 compounds, 0.26% hits; inhibition, % at 16.5 µM; Arfgap1-stimulated ARF1 GTP hydrolysis, GDP FP detection; AID 651572;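 active means inhibition above a per-plate limit, mean inhibition of low control wells plus 3 SD, cut at about 25% in these data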;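 further: 0% = DMSO wells with enzyme and 100% = wells lacking Arfgap1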
Target sequence (Q62848 1-136 limits assumed): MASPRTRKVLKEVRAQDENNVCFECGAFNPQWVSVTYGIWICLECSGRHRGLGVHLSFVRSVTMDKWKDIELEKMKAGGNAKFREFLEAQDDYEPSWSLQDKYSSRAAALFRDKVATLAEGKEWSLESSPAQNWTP
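Assay system: purified rat His6-Arfgap1 residues 1-136 (GAP domain); Reagent: human Δ17 ARF1 bound to GTP; Dosing: 16.5 µM single point, 1.26% DMSO; Times: GTP hydrolysis reaction 2 h at 25 °C; Signal: FP, GDP Alexa 633 tracer displaced from anti-GDP antibody, 620/688 nm; Measure: % inhibition from polarization.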
V-ATPase pHluor – alters yeast V-ATPase proton transport; S. cerevisiae, pHLuorin cytosolic pH fluorescence; response, % at 10 µM; 350,000 compounds, 0.37% hits; in the data active means response mostly above about 7.3%, no sharp cut-off; inactive means mostly below about 5.4%; further: actives read high
Numbers without * were called inactive; / = not tested or not shown.

SMILES | NRP1-CendR mod | Granule exo inh | ASAP1 inh | ARFGAP1 inh | V-ATPase pHluor
CC1CCCC(N2C(=O)NC(NC(=O)c3ccco3)(C(F)(F)F)C2=O)C1C (configuration not stated) | 27.6* | -0.3 | 12.7 | -5.8 | -1.7
Cc1ccc(/C=N/NC(=O)c2nnn(-c3nonc3N)c2-c2ccccc2)o1 | -0.1 | -2.2 | 14.4 | -9.1 | 0.4
CCOC(=O)CC1(NC(=O)c2cc(COc3cccc(OC)c3)on2)CCCCC1 | 5.5 | -0.8 | -6.0 | 5.5 | -1.7
COc1ccc(C2CC(=O)C(c3ccc([N+](=O)[O-])cc3)=CN2Cc2ccccc2)cc1 (configuration not stated) | / | / | 0.7 | 7.6 | /
S=C(Nc1ccccc1)N1CCc2ccccc21 | -1.6 | -5.2 | 1.3 | 1.2 | -0.6
CN1CCN(S(=O)(=O)c2ccc(NC(=O)c3cccs3)cc2)CC1 | 21.9* | 5.3 | -5.8 | -12.5 | -1.9
O=S(Cc1cc(Sc2ccccc2)nc(-c2ccccc2)n1)c1ccccc1 (configuration not stated) | 1.5 | 11.4 | 6.4 | 8.6 | -0.1
O=c1c2ccccc2nc2n1C(CSc1ccc(F)cc1)CS2 (configuration not stated) | 28.9* | -0.4 | 4.3 | 19.7 | -1.4
O=C(CC1C(=O)NCCN1Cc1cccc(C(F)(F)F)c1)NCCc1cnccn1 (configuration not stated) | 20.9* | 4.9 | 4.8 | 5.3 | 2.5
Nc1cc2nsnc2cc1Br | 39.7* | 23.8 | -5.7 | 21.7 | /
C=CCN1C(=O)/C(=C2/Sc3ccc(OC)cc3N2C)SC1=NCc1ccccc1 | -18.5 | -1.1 | 1.2 | 10.0 | -5.4
COc1ccc(C(=O)c2coc3c2C(=O)C(=O)c2ccccc2-3)cc1 | 25.2* | 97.9* | 7.0 | 12.4 | 1.3
CC(=O)c1c(C)[nH]c(C(=O)OCC(=O)NCc2ccc(Cl)cc2)c1C | 8.6 | -1.8 | 6.5 | -7.4 | -1.5
CN1C(=O)[C@@]2(O[C@H]3[C@H]4C=C[C@@H]([C@H]5C(=O)N(Cc6ccccc6)C(=O)[C@@H]45)N3C3=C2C(=O)CC3)c2ccccc21 | / | / | 1.6 | -7.8 | /
Cc1ccccc1NC(=O)c1sc2nc(N3CCOCC3)c3c(c2c1N)CCCC3 | 33.3* | 4.0 | -4.2 | 24.5 | -5.8
O=C(/C=C(\Nc1ccc(Cl)c(C(F)(F)F)c1)c1ccccc1)c1ccccc1 | / | / | -1.6 | 7.4 | /
CCOC(=O)C1CCN(C(=O)CN2C(=O)COc3ccc(C(C)(C)C)cc32)CC1 | -0.8 | -1.3 | -4.7 | -1.2 | -1.6
COc1ccc(OC)c(S(=O)(=O)N(C)CC(=O)N2CCN(c3ccc(F)cc3)CC2)c1 | 4.9 | 0.8 | 12.7 | -9.5 | 0.9
CCN(CC)c1ccc2cc(C#N)c(=O)oc2c1 | 24.9* | 0.2 | 2.8 | -4.0 | -15.2
COC(=O)c1cccc(Nc2cc(C)n(-c3cccc(C(=O)OC)c3)c(=O)c2)c1 | / | / | 11.8 | 0.7 | /
Cc1ccc(S(=O)(=O)NCc2ccncc2)cc1C | 21.9* | -0.8 | 0.5 | 10.1 | 1.4
CN1CCN(Cc2c(O)ccc3occ(C(=O)c4ccccc4)c23)CC1 | 1.0 | 0.3 | -19.9 | 6.0 | -4.1
C[C@@]12C(=O)N(c3ccc(C(F)(F)F)cc3)C(=O)N1[C@@H]1c3ccccc3OC[C@@H]1[C@H]2c1ccccc1 | 27.6* | 2.3 | / | / | -1.8
Cc1cccc(CN2CCN(C3CN(Cc4cn(Cc5cccc(Cl)c5)nn4)S(=O)(=O)C3)CC2)c1 (configuration not stated) | 23.0* | 3.2 | -20.5 | -13.9 | /
COc1cc(OC)cc(OC(=O)C2CCN(S(=O)(=O)c3ccc(OC)c(OC)c3)CC2)c1 | 4.1 | -1.5 | 0.6 | 2.0 | 1.6
SMILES | NRP1-CendR mod | Granule exo inh | ASAP1 inh | ARFGAP1 inh | V-ATPase pHluor
CC(=O)c1c(C(C)=O)c(C)n(-c2cccc([N+](=O)[O-])c2)c1C | 4.3 | 0.3 | 1.6 | 3.1 | 5.7
O=C(NCc1ccc2c(c1)OCO2)C(=O)NCC1OCCCN1S(=O)(=O)c1ccc(F)cc1 (configuration not stated) | 0.9 | 0.3 | -2.8 | 12.1 | 0.6
COC(=O)C1=C(C)N(Cc2ccccc2C(F)(F)F)C(=NCc2cccc(C(F)(F)F)c2)NC1c1cccc(Cl)c1 (configuration not stated) | / | / | 7.0 | 14.2 | /
COc1cc2c(cc1NC(=O)CSc1nnc(Cc3cccs3)n1C)oc1ccccc12 | -8.4 | 16.1 | -1.8 | -6.2 | 1.9
CC(=O)Nc1ccc(C(=O)N2CCCCC2c2cc(C(=O)Nc3ccccc3Cl)no2)cc1 (configuration not stated) | 24.2* | -2.8 | -5.3 | -3.0 | /
C[N+](C)=C1SCC(C)(/C=N/O)S1 (configuration not stated) | -10.0 | 107.5* | -4.2 | 9.0 | 1.1
O=C(NCc1ccccc1)c1ccc(N2CCC3(CC2)CC(c2ccc(Cl)cc2)=NO3)c([N+](=O)[O-])c1 | 30.9* | -7.0 | -12.6 | 16.8 | -1.4
CCCCCn1cc(CCC(=O)Nc2ccc(Oc3cccnc3)cc2)c2ccccc21 | / | / | -0.4 | 8.9 | /
Cc1ccc(S(=O)(=O)N2CC3=C(c4ccccc4)CC4(C)C(=O)C(C)(C)CC4=C3C2)cc1 (configuration not stated) | / | / | -6.9 | 0.6 | /
CC(=O)Nc1nc(-c2ccc(-c3ccccc3)cc2)cs1 | 21.0* | -3.0 | -8.0 | -2.4 | -0.7
COc1cc(OC)cc(C(=O)Nc2ncc3c(n2)CC(C)CC3=O)c1 (configuration not stated) | 34.8* | -2.1 | -12.4 | -6.5 | 1.4
CCOC(=O)C1=C[C@@H](C(C)(C)C)N(S(=O)(=O)c2ccc([N+](=O)[O-])cc2)[C@H]1c1ccccc1Cl | / | / | -1.6 | 1.7 | /
CCS(=O)(=O)NCC(c1cccnc1)N1CCN(c2ccccc2)CC1 (configuration not stated) | -8.1 | 8.9 | -8.0 | -4.2 | 20.6*
COC(=O)C1CCN(S(=O)(=O)c2ccc(Br)s2)CC1 | -2.6 | 4.3 | -2.3 | -4.4 | -1.0
Oc1ccc2oc3c(c2c1)CCCC3 | 28.4* | -0.6 | -4.3 | 0.0 | 0.3
Nc1ncnc2c1ncn2[C@@H]1O[C@H](C(=O)N[C@@H](CCc2ccccc2)C(=O)O)[C@@H](O)[C@H]1O | / | / | -14.6 | -7.1 | /
COc1ccccc1N1CCN(C(=O)CCNC(=O)c2ccco2)CC1 | 2.6 | 3.5 | -3.5 | -11.7 | -2.3
COc1ccc(S(=O)(=O)N2CCN(c3cnccn3)CC2)cc1OC | -16.8 | 13.2 | -9.9 | -3.4 | 16.4*
c1ccc2c(c1)CCCN2Cc1nnnn1CC1CCCO1 (configuration not stated) | 23.8* | -1.9 | 4.9 | 0.1 | 2.8
COc1ccc2c(c1)OC[C@H]1[C@H]2N2C(=O)c3cc(OC)c(OC)cc3NC(=O)[C@@]2(C)[C@H]1c1ccccc1 | -8.7 | -2.0 | 4.9 | 6.0 | -2.5
Cc1c(N=C2C=C(Br)C(=O)C(Br)=C2)c(=O)n(-c2ccccc2)n1C | -8.9 | 6.7 | 10.6 | -10.2 | -0.5
CC(NNC(=S)N1CCN(c2ccccn2)CC1)c1nccc2ccccc12 (configuration not stated) | 24.4* | 7.6 | -2.7 | -12.4 | -3.8

Source: PubChem BioAssay (several laboratories)
